Source: PubChem BioAssay (several laboratories)
A selection: hits, their analogues and other compounds. The true share with any hit is near 2.4%.
Calb FLC = C. albicans growth inhibition with fluconazole, primary screen, CaCi-2 strain, Alamar Blue fluorescence; growth inhibition, % (test concentration not listed); 300,000 tested, 0.57% active; C. albicans CaCi-2 (fluconazole-resistant clinical isolate) + fluconazole, 48 h; AID 1979, 2009;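 active means growth inhibition above about 58% in most replicates, limit read from the data, passing the limit was not always enough; inconclusive means exactly half the replicates above a set limit; inactive means most replicates below a set limit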;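 further: all wells also contain fluconazole at 8 µg/ml as a sub-toxic cotreatment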
SR-BI uptake up = activators of SR-BI mediated DiI-HDL uptake, primary screen, ldlA[mSR-BI] CHO cells, DiI fluorescence; 320,000 tested, 0.096% active; 3 h; 100 = double the neutral-control signal; activation, % at 12.5 µM; AID 504775, 2011;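 active means mean replicate activation of at least 60% and every replicate at or above 60%; inconclusive means mean or all-replicate condition met, but not both; inactive means mean below 60% and not all replicates reaching 60%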
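system = CHO ldlA[mSR-BI] cells, LDL receptor-null, SR-BI overexpressing | medium = Ham's F12 with 0.5% BSA, HEPES 25 mM, pH 7.4 | probe or stimulus = DiI-HDL 10 µg/mL | compound dosing = single-point compound dose | incubation = compound exposure 3 h, 37 °C | technique = DiI fluorescence, bottom read | read-out = cell-associated DiI fluorescence as measure of HDL uptake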
MIN6 prolif = inducers of MIN6 beta-cell proliferation, primary screen, ATP luminescence, uHTS; MIN6 cells proliferation, ATPlite luminescence, 48 h; cells starved in 0.2% serum; 100% = growth in 10% serum; proliferation, % at 10 µM; 330,000 tested, 0.29% active; AID 2380, 2010;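 active means compounds whose signal lies at least 3.5 SD above the mean of all wells on their plate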
SR-BI DiI inh = inhibitors of SR-BI mediated HDL lipid uptake, primary screen, ldlA[mSR-BI] cells, fluorescence, single point. ldlA[mSR-BI] CHO cells, DiI-HDL uptake fluorescence, 3 h. inhibition, % at 12.5 µM. 320,000 tested, 0.96% active. AID 488896, 2010;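 active means mean replicate inhibition of at least 70% and a set share of replicates each scoring 70 or more; inconclusive means meets just one of the two criteria; inactive means fails both criteria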
Target sequence (Q61009 whole entry, looked up): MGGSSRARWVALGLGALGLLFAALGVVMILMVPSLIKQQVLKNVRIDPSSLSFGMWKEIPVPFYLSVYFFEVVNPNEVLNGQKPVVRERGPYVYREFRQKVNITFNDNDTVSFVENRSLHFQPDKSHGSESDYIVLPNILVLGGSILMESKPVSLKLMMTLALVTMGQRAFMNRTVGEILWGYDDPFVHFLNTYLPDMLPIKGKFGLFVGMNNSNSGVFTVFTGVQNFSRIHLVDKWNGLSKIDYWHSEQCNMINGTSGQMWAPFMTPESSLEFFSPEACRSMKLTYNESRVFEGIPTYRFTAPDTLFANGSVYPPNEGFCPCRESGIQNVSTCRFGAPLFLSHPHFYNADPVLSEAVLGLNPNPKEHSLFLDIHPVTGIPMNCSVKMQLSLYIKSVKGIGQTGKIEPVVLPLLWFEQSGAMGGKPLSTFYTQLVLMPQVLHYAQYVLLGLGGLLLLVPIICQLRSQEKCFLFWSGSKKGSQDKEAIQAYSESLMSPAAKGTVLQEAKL
HTR2A ag = mouse Htr2a agonists via beta-arrestin recruitment, primary screen, cell-based, luminescence; CHO-K1 mHTR2A beta-arrestin complementation; percent of 30 µM serotonin response; activation, % at 7.6 µM; 360,000 tested, 0.66% active;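 active means activation above a run cutoff, the mean activation of all tested compounds plus 3 SD, cut at about 14% in these data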
Ins promoter up = insulin promoter activators in MIN6 cells, imaging, high-content screening, mouse beta cells; MIN6 insulin promoter-GFP reporter; hits give high values; z-score at 5 µM; 190,000 tested, 0.3% active; AID 1625, 2009;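 active means z-score above 3 at 5 µM with at least 500 cells counted in the well; inconclusive means wells under 500 cells, flagged as cytotoxic or low count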
Numbers stand for hits; – = inactive; ? = inconclusive; · = no result shown.

SMILES	Calb FLC	SR-BI uptake up	MIN6 prolif	SR-BI DiI inh	HTR2A ag	Ins promoter up
CCOC(=O)c1oc2ccccc2c1NC(=O)COc1ccc(F)cc1	–	–	9.7	?	–	–
CC(C)(C)CC(=O)Nc1nnc(C(F)(F)F)s1	81.5	–	–	–	–	–
CCOC(=O)c1c(NC(=O)C2=C(C)NC(=S)NC2c2ccc(F)cc2)sc(C)c1C (configuration not stated)	–	–	–	71	–	–
C/C(CC(=O)Nc1ccccn1)=N\NC(=O)c1ccccc1	–	·	–	·	·	–
COc1cc(OC)c(OC)cc1/C=N/N(C)c1ccccc1	–	–	–	81	–	–
CC1(NC(=O)Cc2c(F)cccc2Cl)CCS(=O)(=O)C1 (configuration not stated)	·	–	–	–	–	·
COC(=O)c1ccccc1-c1c2ccc(=N)cc-2oc2cc(N)ccc12	·	–	–	77	–	·
N=C1/C(=C\c2ccc(SCc3ccccc3)o2)C(=O)N=C2SC=NN12	78	–	–	–	–	–
CCCOc1ccc(-c2c(C(=O)N/N=C/c3ccccc3)nnn2-c2nonc2N)cc1	–	–	–	76.5	–	–
S=C(NCCSCc1ccc(Cl)c(Cl)c1)Nc1ccccc1	–	–	–	–	–	·
CCOc1ccc(Nc2ccnc3cc(Cl)ccc23)cc1	–	–	–	–	–	–
O=[N+]([O-])c1ccc(O)c(N=Cc2sc3ccccc3c2O)c1	–	–	·	124.5	–	–
Cn1cc(/C=C/c2cc[n+](C)cc2)c2cc(Cl)ccc21	82	–	·	–	–	·
CC(C)c1c(C(=O)N/N=C/c2ccc(C(F)(F)F)cc2)nnn1-c1nonc1N	·	–	–	77.1	–	·
CCCCNC(=O)C1(C)CCCCN1Cc1ccc2ccccc2c1 (configuration not stated)	·	·	·	·	–	·
O=C(c1ccccc1)c1c[nH]c(C(=O)NNc2ccccc2)c1	99	–	–	–	–	–
COc1cc(C)nc(N2CCCC(C(=O)Nc3cccc(Cl)c3Cl)C2)n1 (configuration not stated)	–	–	–	–	–	–
O=C(COC(=O)c1ccc(S(=O)(=O)C(F)F)cc1)Nc1ccccc1C(=O)NC1CC1	·	–	–	–	–	·
S=C1SC2(CCCCCC2)NC2=C1CCCCC2	·	·	·	·	–	·
CC(=O)NC(C)(c1ccccc1)c1nc(-c2cccc(C(F)(F)F)c2)cs1 (configuration not stated)	·	·	·	·	–	·
O=C1c2ccccc2C(=O)c2c(Nc3ccc(CCO)cc3)ccc(O)c21	–	–	–	93.3	–	–
COCCCNC(=O)Cn1c(=O)n(Cc2ccc(C(=O)NCCc3ccc(OC)c(OC)c3)cc2)c(=O)c2ccccc21	–	–	–	88	–	–
O=C(NCc1cccnc1)NC1(c2ccccc2)CC1	–	·	–	·	20.3	–
N#Cc1cccc(C=C(C(=O)c2ccccc2)c2ccccc2)c1	·	·	·	·	–	·
CN(C)S(=O)(=O)c1cccc(NC(=O)COC(=O)c2ccc3ccccc3n2)c1	·	–	–	–	–	·
SMILES	Calb FLC	SR-BI uptake up	MIN6 prolif	SR-BI DiI inh	HTR2A ag	Ins promoter up
COc1ccc(Nc2nc(-c3cccs3)nc3ccccc23)cc1S(=O)(=O)N1CCOCC1	–	·	–	·	–	·
CCOC(=O)C1CCN(CCC(=O)Nc2ccc(Br)cc2)CC1	–	–	–	–	–	·
CC[C@@H](C(=O)[C@@H](C)[C@@H](O)[C@H](C)CCc1ccc(C)c(O)c1C(=O)O)[C@H]1O[C@](CC)([C@H]2CC[C@](O)(CC)[C@H](C)O2)C[C@@H]1C	·	–	–	–	193	·
COC(=O)c1ccc(NC(=O)c2cc(-c3ccncc3)nc3ccccc23)cc1	·	–	–	–	–	·
COc1cccc(NC(=O)c2cc(C(=O)Nc3cccc(OC)c3)n(C)n2)c1	–	–	–	78	–	–
O=C(NCC1CCOCC1)C1Cc2c(-c3ccccc3Oc3ccccc3)ccnc2O1 (configuration not stated)	·	·	·	·	–	·
